Where no end group is shown, it is not given here. [ ]: non-standard residue; d: D form. pT = C[C@@H](OP(=O)(O)O)[C@H](N)C(=O)O
Legend:
[1] = tested on: Mdc1–FHA WT and T4A mutant domains; test: SILAC pull-down, wild-type versus T4A Mdc1–FHA domain after IR; type: binding, human; conditions: IR-treated cells
In short: (§1)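 U2OS cells stably carry a doxycycline-inducible, C-terminally Strep-tagged FHA domain (aa 1–154) or empty plasmid. They are SILAC-labelled (Lys0/Arg0, Lys4/Arg6, Lys8/Arg10) in dialyzed FBS, induced 16 h, then given 10 Gy IR for 30 min. Lysis in pH 7.5 Tris/NP-40 buffer with phosphatase and protease inhibitors, Strep-Tactin capture, pooled eluates on 4–20% SDS-PAGE, in-gel trypsin digestion. Analysis by nano-LC Orbitrap Velos MS and MaxQuant (FDR <1%). Read-out is normalized log2 SILAC ratios; 1:1:1 ratios count as background binders.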

[2] = tested on: Strep-tagged Mdc1–FHA domain (amino acids 1–154); test: SILAC pull-down of Mdc1–FHA interaction partners, −IR versus +IR; type: binding, human; conditions: 10 Gy IR
In short: as §1

Mdc1 FHA domain = Mdc1 FHA domain (UniProt Q14676); test: ITC; conditions: reference: non-phosphorylated Thr-4 peptide; sites T4
Mdc1 [3] = target: Mdc1 (UniProt Q14676); test: Strep-Tactin pull-down, SILAC LC-MS/MS; conditions: reference: wild type FHA fragment; sites T4
MRE11 = test: Peptide pull-down from HeLa nuclear extract; type: binding, human; conditions: peptide coupled to magnetic beads; band at ∼80 kDa
[4] = tested on: Mdc1 FHA domain (M-1 GST-fragment); test: Phosphopeptide pull-down with GST fragment M-1; type: binding, human; conditions: bacterially expressed GST-fusion
[5] = tested on: Mdc1 BRCT domains (M-8 GST-fragment); test: Phosphopeptide pull-down with GST fragment M-8; type: binding, human; conditions: bacterially expressed GST-fusion
Mdc1 [6] = test: Peptide pull-down from HeLa nuclear extract; type: binding, human; conditions: peptide coupled to magnetic beads, SDS-PAGE, western blot
RAD50 = test: Peptide pull-down from HeLa nuclear extract; type: binding, human; conditions: peptide coupled to magnetic beads; band at ∼150 kDa
Mdc1 1-800 = Mdc1 1-800 (UniProt Q14676); test: anti-Flag co-IP, anti-Myc blot; conditions: reference: wild type; sites T4
Mdc1 M-1, 1-124 = Mdc1 M-1, 1-124 (UniProt Q14676); test: peptide pull-down of purified GST fragment; conditions: reference: unphosphorylated peptide; sites T4
[7] = target: T1, Mdc1 fragment M-1 (amino acids 1–124), GST fusion (human, UniProt Q14676 1-124); test: pull-down
T1 sequence (looked up): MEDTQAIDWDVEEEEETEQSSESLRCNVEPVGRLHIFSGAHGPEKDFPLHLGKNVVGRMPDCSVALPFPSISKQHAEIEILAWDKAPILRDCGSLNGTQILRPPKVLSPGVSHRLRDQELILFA

endogenous Mdc1 = test: Co-immunoprecipitation of Flag-tagged Mdc1; type: cell-based, human; conditions: 293T cells, with or without IR (10 Gy)
In short: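 HEK 293T cells in D-MEM with 10% FCS and streptomycin/penicillin were transfected (FuGene 6 or calcium phosphate) with FLAG-tagged human Mdc1 residues 1–800 in pcDNA3.1(+). IR was given in an X-ray cabinet at 5–10 Gy/min. Complexes were captured on anti-FLAG M2 affinity gel and probed for endogenous Mdc1.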

Myc-tagged Mdc1 (1–800) = test: Co-immunoprecipitation of Flag- and Myc-tagged Mdc1; type: cell-based, human; conditions: transiently transfected 293T cells, anti-Flag IP, anti-Myc immunoblot
In short: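 Human Mdc1 residues 1–800, C-terminally tagged with HA/FLAG or Myc, in a pcDNA3.1(+) vector. HEK 293T cells grown in D-MEM with 10% FCS and streptomycin/penicillin (100 U/ml). Transfected with FuGene 6 or calcium phosphate. Immunoprecipitation on anti-FLAG M2 affinity gel; Myc-tagged partner detected by immunoblot with rabbit polyclonal c-Myc antibody.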

SEC-MALS = target: the molecule itself; test: SEC-MALS
[8] = tested on: Mdc1 Thr-4 / Thr-98 phosphorylation; test: MS quantitation of Mdc1–FHA phosphorylation site occupancy; type: cell-based, human

Chain of Mdc1 (UniProt Q14676) (Q14676 1-154 T4A): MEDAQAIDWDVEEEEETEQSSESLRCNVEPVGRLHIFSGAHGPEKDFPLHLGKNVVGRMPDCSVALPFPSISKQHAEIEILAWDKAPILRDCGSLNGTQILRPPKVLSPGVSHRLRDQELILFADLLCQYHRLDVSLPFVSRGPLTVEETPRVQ

MDC1: endogenous Mdc1 as interaction partner of its own FHA domain
interaction with wild-type compared to T4A FHA domain (in words) [1]: interacts with the wild-type fragment

DDB1- and Cul4-associated factor 1 [DCAF1]
decrease of interaction with the MDC1–FHA domain in the presence of DNA damage [2]: > 2.5 fold

Mdc1 Thr-4 motif peptide (from UniProt Q14676) pThr-4 peptide
binding against the reference (Mdc1 FHA domain): stronger

Mdc1 1-154 (from UniProt Q14676) T4A FHA fragment
binding against the reference (Mdc1 [3]): weaker

MED[pT]QAIDWDAE[KBtn] [pThr-4 phosphopeptide]
MRE11 pulled down from HeLa nuclear extract (MRE11): pulled down by the phosphopeptide only | binding of FHA domain GST-fusion [4]: bound tightly and specifically | binding of C-terminal BRCT-repeat region GST-fusion [5]: no significant interaction detectable | Mdc1 pulled down from HeLa nuclear extract (Mdc1 [6]): efficiently pulled down | Mdc1 pulled down from HeLa nuclear extract (Mdc1 [6]; listed as phosphopeptide): pulled down by the phosphopeptide only | RAD50 pulled down from HeLa nuclear extract (RAD50): pulled down by the phosphopeptide only

Mdc1 1-800 (from UniProt Q14676) T4A
binding against the reference (Mdc1 1-800): weaker

Mdc1 1-12 (from UniProt Q14676) pThr-4 peptide
binding against the reference (Mdc1 M-1, 1-124): stronger

DNA damage binding protein 1 [DDB1]
decrease of interaction with the MDC1–FHA domain in the presence of DNA damage [2]: > 2.5 fold

MED[pT]QAIDWDVE (peptide, UniProt Q14676 1-12, looked up)
binding result [7]: binds

B1: RNF95: uncharacterized RING-finger domain protein (protein)
chain: MATSAPLRSLEEEVTCSICLDYLRDPVTIDCGHVFCRSCTTDVRPISGSRPVCPLCKKPFKKENIRPVWQLASLVENIERLKVDKGRQPGEVTREQQDAKLCERHREKLHYYCEDDGKLLCVMCRESREHRPHTAVLMEKAAQPHREKILNHLSTLRRDRDKIQGFQAKGEADILAALKKLQDQRQYIVAEFEQGHQFLREREEHLLEQLAKLEQELTEGREKFKSRGVGELARLALVISELEGKAQQPAAELMQDTRDFLNRYPRKKFWVGKPIARVVKKKTGEFSDKLLSLQRGLREFQGKLLRDLEYKTVSVTLDPQSASGYLQLSEDWKCVTYTSLYKSAYLHPQQFDCEPGVLGSKGFTWGKVYWEVEVEREGWSEDEEEGDEEEEGEEEEEEEEAGYGDGYDDWETDEDEESLGDEEEEEEEEEEEVLESCMVGVARDSVKRKGDLSLRPEDGVWALRLSSSGIWANTSPEAELFPALRPRRVGIALDYEGGTVTFTNAESQELIYTFTATFTRRLVPFLWLKWPGTRLLLRP
interaction with wild-type compared to T4A FHA domain (in words) [1]: significantly increased in the wild-type compared to T4A FHA domain expressing cells

B2: Mdc1 (1–800): tagged N-terminal Mdc1 fragment lacking the BRCT domains (protein)
chain: MEDTQAIDWDVEEEEETEQSSESLRCNVEPVGRLHIFSGAHGPEKDFPLHLGKNVVGRMPDCSVALPFPSISKQHAEIEILAWDKAPILRDCGSLNGTQILRPPKVLSPGVSHRLRDQELILFADLLCQYHRLDVSLPFVSRGPLTVEETPRVQGETQPQRLLLAEDSEEEVDFLSERRMVKKSRTTSSSVIVPESDEEGHSPVLGGLGPPFAFNLNSDTDVEEGQQPATEEASSAARRGATVEAKQSEAEVVTEIQLEKDQPLVKERDNDTKVKRGAGNGVVPAGVILERSQPPGEDSDTDVDDDSRPPGRPAEVHLERAQPFGFIDSDTDAEEERIPATPVVIPMKKRKIFHGVGTRGPGAPGLAHLQESQAGSDTDVEEGKAPQAVPLEKSQASMVINSDTDDEEEVSAALTLAHLKESQPAIWNRDAEEDMPQRVVLLQRSQTTTERDSDTDVEEEELPVENREAVLKDHTKIRALVRAHSEKDQPPFGDSDDSVEADKSSPGIHLERSQASTTVDINTQVEKEVPPGSAIIHIKKHQVSVEGTNQTDVKAVGGPAKLLVVSLEEAWPLHGDCETDAEEGTSLTASVVADVRKSQLPAEGDAGAEWAAAVLKQERAHEVGAQGGPPVAQVEQDLPISRENLTDLVVDTDTLGESTQPQREGAQVPTGREREQHVGGTKDSEDNYGDSEDLDLQATQCFLENQGLEAVQSMEDEPTQAFMLTPPQELGPSHCSFQTTGTLDEPWEVLATQPFCLRESEDSETQPFDTHLEAYGPCLSPPRAIPGDQHPESPVHTEPM
modifications: left off: HA/FLAG on one copy and Myc on the other, C-terminal, kept
co-immunoprecipitation with endogenous Mdc1 (endogenous Mdc1): exclusively in extracts prepared from IR-treated cells | interaction of Flag-tagged with Myc-tagged Mdc1 (1–800) (Myc-tagged Mdc1 (1–800)): efficiently interacted

B3: wild-type Mdc1–FHA (27–138) (domain or fragment, human, UniProt Q14676 27-138, looked up)
chain: NVEPVGRLHIFSGAHGPEKDFPLHLGKNVVGRMPDCSVALPFPSISKQHAEIEILAWDKAPILRDCGSLNGTQILRPPKVLSPGVSHRLRDQELILFADLLCQYHRLDVSLP
stoichiometry N (SEC-MALS): 2

B4: Mdc1-FHA domain: C-terminally Strep-tagged Mdc1-FHA domain (amino acids 1–154) (protein)
chain: B3 chain
modifications: left off: GST, end not stated, cleaved
Thr-98 phosphorylation ([8]; MS of tryptic peptide): no phosphorylated form was evident | occupancy rate of phosphorylated Thr-4, after irradiation ([8]; SILAC and extracted ion chromatogram quantitation, after irradiation): 61.5% | occupancy rate of phosphorylated Thr-4, before irradiation ([8]; SILAC and extracted ion chromatogram quantitation, not irradiated): 18.6%
